Reference: ChEMBL document CHEMBL1124186, “Synthesis and evaluation of tylosin-related macrolides modified at the aldehyde function: a new series of orally effective antibiotics” (1988)
≈ marks a conversion by molar mass, not a printed value.

Experiments:
[1] = system: Mus musculus; experiment: Peripheral plasma levels in mice after oral administration of 100 mg/kg dose for 0.25 hr; format: functional, organism-based; set-up: dose 100 mg/kg
Summary of the method: (§1)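 Mice were given the compound orally and sampled for peripheral plasma at each time point. Plasma was assayed microbiologically against Micrococcus luteus seeded in Antibiotic Medium 1. Inhibition zone sizes were read, and concentrations were calculated from each compound's own standard curve. Each value is the mean of five mice per time point.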

[2] = system: Rattus norvegicus; experiment: Peripheral plasma levels in rats after oral administration of 100 mg/kg dose for 1 hr; format: functional, organism-based; set-up: dose 100 mg/kg
Summary of the method: (§2)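 Rats received 100 mg/kg orally and were sampled for peripheral plasma. Concentrations were measured by Micrococcus luteus agar-diffusion microbiological assay in Antibiotic Medium 1, with zone sizes converted using the standard curve for the appropriate compound. Each value is the average of three rats per time point.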

[3] = system: Rattus norvegicus; experiment: Peripheral plasma levels in rats after oral administration of 100 mg/kg dose for 2 hr; format: functional, organism-based; set-up: dose 100 mg/kg; summary of the method: as §2
[4] = system: Rattus norvegicus; experiment: Peripheral plasma levels in rats after oral administration of 100 mg/kg dose for 4 hr; format: functional, organism-based; set-up: dose 100 mg/kg; summary of the method: as §2
[5] = system: Mus musculus; experiment: Peripheral plasma levels in mice after oral administration of 50 mg/kg dose for 0.25 hr; format: functional, organism-based; set-up: dose 50 mg/kg; summary of the method: as §1
[6] = system: Staphylococcus aureus; experiment: In vitro antimicrobial activity against Staphylococcus aureus X1; format: functional
[7] = system: Streptococcus pyogenes; experiment: In vivo effective dose against experimental infections in rodent caused by Streptococcus pyogenes C203 when administered orally; format: functional; conditions: po
[8] = system: Staphylococcus epidermidis; experiment: In vitro antimicrobial activity against Staphylococcus epidermidis EPI1; format: functional
[9] = system: Rattus norvegicus; experiment: Peripheral plasma levels in rats after oral administration of 100 mg/kg dose for 0.25 hr; format: functional, organism-based; set-up: dose 100 mg/kg; summary of the method: as §2
[10] = system: Mus musculus; experiment: Peripheral plasma levels in mice after oral administration of 100 mg/kg dose for 1 hr; format: functional, organism-based; set-up: dose 100 mg/kg; summary of the method: as §1
[11] = system: Rattus norvegicus; experiment: Peripheral plasma levels in rats after oral administration of 100 mg/kg dose for 0.5 hr; format: functional, organism-based; set-up: dose 100 mg/kg; summary of the method: as §2
[12] = system: Mus musculus; experiment: Peripheral plasma levels in mice after oral administration of 50 mg/kg dose for 0.5 hr; format: functional, organism-based; set-up: dose 50 mg/kg; summary of the method: as §1
[13] = system: Mus musculus; experiment: Peripheral plasma levels in mice after oral administration of 50 mg/kg dose for 1 hr; format: functional, organism-based; set-up: dose 50 mg/kg; summary of the method: as §1
[14] = system: Mus musculus; experiment: Peripheral plasma levels in mice after oral administration of 50 mg/kg dose for 2 hr; format: functional, organism-based; set-up: dose 50 mg/kg; summary of the method: as §1
[15] = system: Mus musculus; experiment: Peripheral plasma levels in mice after oral administration of 100 mg/kg dose for 0.5 hr; format: functional, organism-based; set-up: dose 100 mg/kg; summary of the method: as §1
[16] = system: Streptococcus pneumoniae; experiment: In vitro antimicrobial activity against Streptococcus pneumoniae; format: functional
[17] = system: Enterococcus faecium; experiment: In vitro antimicrobial activity against Streptococcus faecium X66; format: functional, streptococcus fae-cium
[18] = system: Streptococcus pyogenes; experiment: In vitro antimicrobial activity against Streptococcus pyogenes C203; format: functional
[19] = system: Haemophilus influenzae; experiment: In vitro antimicrobial activity against Haemophilus influenzae.; format: functional
[20] = system: Streptococcus pyogenes; experiment: In vivo effective dose against experimental infections in rodent caused by Streptococcus pyogenes C203 when administered sc; format: functional
[21] = system: Bacteroides fragilis; experiment: In vitro antimicrobial activity against anaerobic bacteria bacteroides fragilis 1877; format: functional
[22] = system: Mus musculus; experiment: Peripheral plasma levels in mice after oral administration of 100 mg/kg dose for 4 hr; format: functional, organism-based; set-up: dose 100 mg/kg; summary of the method: as §1
[23] = system: Cutibacterium acnes; experiment: In vitro antimicrobial activity against anaerobic bacteria propionibacterium acnes 79; format: functional
[24] = system: Anaerococcus prevotii; experiment: In vitro antimicrobial activity against anaerobic bacteria peptococcus prevoti 1281; format: functional
[25] = system: Peptoniphilus asaccharolyticus; experiment: In vitro antimicrobial activity against anaerobic bacteria peptococcus asaccharolyticus 1302; format: functional
[26] = system: Peptostreptococcus anaerobius; experiment: In vitro antimicrobial activity against anaerobic bacteria eubacterium peptostreptococcus anaerobius 1428,; format: functional
[27] = system: Phocaeicola vulgatus; experiment: In vitro antimicrobial activity against anaerobic bacteria bacteroides vulgatus 1211; format: functional
[28] = system: Prevotella melaninogenica; experiment: In vitro antimicrobial activity against anaerobic bacteria bacteroides melaninogenicus 2736; format: functional
[29] = system: Chlamydia trachomatis; experiment: In vitro antimicrobial activity against chlamydia trachomatis.; format: functional
[30] = system: Prevotella melaninogenica; experiment: In vitro antimicrobial activity against anaerobic bacteria bacteroides melaninogenicus 1856,; format: functional
[31] = In vitro antimicrobial activity against anaerobic bacteria peptostreptococcus intermedius 1264; format: functional
[32] = system: Fusobacterium; experiment: In vitro antimicrobial activity against anaerobic bacteria fusobacterium symbiosum 1470; format: functional
[33] = system: Fusobacterium necrophorum; experiment: In vitro antimicrobial activity against anaerobic bacteria usobacterium necrophorum 6054A; format: functional
[34] = system: Clostridium septicum; experiment: In vitro antimicrobial activity against anaerobic bacteria clostridium septicum 1128; format: functional
[35] = system: Clostridium perfringens; experiment: In vitro antimicrobial activity against anaerobic bacteria clostridium perfringens 81,; format: functional
[36] = system: Collinsella aerofaciens; experiment: In vitro antimicrobial activity against anaerobic bacteria eubacterium aerofaciens 1235; format: functional
[37] = system: Clostridioides difficile; experiment: In vitro antimicrobial activity against anaerobic bacteria Clostridium difficile 2994; format: functional
[38] = system: Mus musculus; experiment: Peripheral plasma levels in mice after oral administration of 100 mg/kg dose for 2 hr; format: functional, organism-based; set-up: dose 100 mg/kg; summary of the method: as §1
[39] = system: Bacteroides thetaiotaomicron; experiment: In vitro antimicrobial activity against anaerobic bacteria bacteroides thetaiotaomicron 1438; format: functional
[40] = system: Bacteroides fragilis; experiment: In vitro antimicrobial activity against anaerobic bacteria bacteroides fragilis 1936B,; format: functional
[41] = system: Bacteroides fragilis; experiment: In vitro antimicrobial activity against anaerobic bacteria bacteroides fragilis 111; format: functional
[42] = system: Eikenella corrodens; experiment: In vitro antimicrobial activity against anaerobic bacteria bacteroides corrodens 1874; format: functional

Work on `CC[C@H]1OC(=O)C[C@@H](O)[C@H](C)[C@@H](O[C@@H]2O[C@H](C)[C@@H](O[C@H]3C[C@@](C)(O)[C@@H](O)[C@H](C)O3)[C@H](N(C)C)[C@H]2O)[C@@H](CCN2C(=O)c3ccccc3C2=O)C[C@@H](C)C(=O)/C=C/C(C)=C/[C@@H]1CO[C@@H]1O[C@H](C)[C@@H](O)[C@@H](OC)[C@H]1OC` yielded a Concentration [1] of 13.1 µg/mL, a Concentration [2] of 2.1 µg/mL and a Concentration [3] of 1.4 µg/mL. For the same compound, the Concentration [4] was 1.4 µg/mL, the Concentration [5] was 2.4 µg/mL and the MIC [6] was 1 µg/mL (≈ 0.955 µM). For the same compound, the ED50 [7] was 23 mg/kg, the MIC [8] was 1 µg/mL (≈ 0.955 µM) and the Concentration [9] was 0.5 µg/mL. For the same compound, the Concentration [10] was 6.9 µg/mL, the Concentration [11] was 1.6 µg/mL and the Concentration [12] was 2.2 µg/mL. The Concentration [13] was 1.6 µg/mL, the Concentration [14] was 1.3 µg/mL and the Concentration [15] was 6 µg/mL. The MIC [16] was 32 µg/mL (≈ 30.6 µM), the MIC [17] was over 128 µg/mL and the MIC [18] was 2 µg/mL (≈ 1.91 µM). For the same compound, the MIC [19] was over 128 µg/mL and the ED50 [20] was over 6.3 mg/kg.

For `CC[C@H]1OC(=O)C[C@@H](O)[C@H](C)[C@@H](O[C@@H]2O[C@H](C)[C@@H](O[C@H]3C[C@@](C)(O)[C@@H](O)[C@H](C)O3)[C@H](N(C)C)[C@H]2O)[C@@H](CCCl)C[C@@H](C)C(=O)/C=C/C(C)=C/[C@@H]1CO[C@@H]1O[C@H](C)[C@@H](O)[C@@H](OC)[C@H]1OC`, the Concentration [1] was 10 µg/mL, the MIC [21] was 4 µg/mL (≈ 4.27 µM) and the Concentration [22] was 0.4 µg/mL. The MIC [23] was over 128 µg/mL, the Concentration [5] was 1.9 µg/mL and the MIC [24] was 8 µg/mL (≈ 8.54 µM). It also gave an MIC [6] of 1 µg/mL (≈ 1.07 µM), an MIC [25] of 32 µg/mL (≈ 34.2 µM) and an MIC [26] of 4 µg/mL (≈ 4.27 µM). It also gave an MIC [27] of 1 µg/mL (≈ 1.07 µM), an MIC [28] of 2 µg/mL (≈ 2.14 µM) and an MIC [29] of 1 µg/mL (≈ 1.07 µM). For the same compound, the MIC [30] was 2 µg/mL (≈ 2.14 µM), the MIC [8] was 1 µg/mL (≈ 1.07 µM) and the MIC [31] was 64 µg/mL (≈ 68.3 µM). The Concentration [10] was 3 µg/mL, the MIC [32] was 4 µg/mL (≈ 4.27 µM) and the Concentration [12] was 1.9 µg/mL. The MIC [33] was over 128 µg/mL, the MIC [34] was under 0.5 µg/mL and the Concentration [13] was 0.9 µg/mL. For the same compound, the Concentration [14] was 0.5 µg/mL, the MIC [35] was under 0.5 µg/mL and the Concentration [15] was 8.8 µg/mL. For the same compound, the MIC [36] was 64 µg/mL (≈ 68.3 µM), the MIC [37] was under 0.5 µg/mL and the MIC [16] was 32 µg/mL (≈ 34.2 µM). For the same compound, the MIC [17] was over 128 µg/mL, the Concentration [38] was 1.3 µg/mL and the MIC [39] was 2 µg/mL (≈ 2.14 µM). For the same compound, the MIC [18] was 2 µg/mL (≈ 2.14 µM), the MIC [40] was 4 µg/mL (≈ 4.27 µM) and the MIC [41] was 8 µg/mL (≈ 8.54 µM). The MIC [42] was 4 µg/mL (≈ 4.27 µM), the MIC [19] was over 128 µg/mL and the ED50 [20] was over 6.3 mg/kg.
